Assays:
[1] = test system: Hepatocyte (Macaca fascicularis); test: Drug level in monkey hepatocytes treated with [14C]-rivoglitazone at 30 uM after 3 hrs by radio-HPLC/LC-MS/MS analysis in presence of UDPGA, UDPGA/SAM and NADPH-generating system; details: cynomolgus monkey
Liver microsome = test: Drug metabolism in Sprague-Dawley rat liver microsomes assessed as formation of 2-mercapto-3-(4-((6-methoxy-1-methyl-1H-benzo[d]imidazol-2-yl)methoxy)phenyl)propanoic acid at 20 uM after 2 to 4 hrs by radio-HPLC/LC-MS/MS analysis in presence of UDPGA, UDPGA/SAM and NADPH-generating system; assay type: ADME
Cytochrome P450 2D6 = Cytochrome P450 2D6 (Homo sapiens, UniProt P10635); test: (§1) Activity of human CYP2D6 expressed in microsomes isolated from baculovirus infected insect cell assessed as enzyme-mediated 2-mercapto-3-(4-((6-methoxy-1-methyl-1H-benzo[d]imidazol-2-yl)methoxy)phenyl)propanoic acid formation at 20 uM after 2 hrs by radio-HPLC/LC-MS/MS analysis in presence of NADPH-generating system; assay type: ADME
Chain of Cytochrome P450 2D6 (P10635 whole entry): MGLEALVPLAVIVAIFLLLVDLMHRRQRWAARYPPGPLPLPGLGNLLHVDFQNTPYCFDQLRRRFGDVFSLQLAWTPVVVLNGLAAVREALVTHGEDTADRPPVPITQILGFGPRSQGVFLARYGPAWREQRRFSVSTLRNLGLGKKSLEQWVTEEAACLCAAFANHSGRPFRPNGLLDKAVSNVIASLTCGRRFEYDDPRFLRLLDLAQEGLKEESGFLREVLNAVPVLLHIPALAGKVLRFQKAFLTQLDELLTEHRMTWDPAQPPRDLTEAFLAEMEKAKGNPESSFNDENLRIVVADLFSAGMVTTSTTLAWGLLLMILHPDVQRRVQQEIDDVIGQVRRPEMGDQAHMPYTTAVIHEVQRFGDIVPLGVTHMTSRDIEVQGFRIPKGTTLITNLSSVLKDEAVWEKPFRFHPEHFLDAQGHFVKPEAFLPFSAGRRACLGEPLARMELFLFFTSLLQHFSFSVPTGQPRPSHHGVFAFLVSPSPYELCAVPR
Method in brief: (§2)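 Baculovirus-insect-cell microsomes expressing the human CYP (1 mg/ml protein) were incubated with [14C]rivoglitazone (20 μM) in 50 mM potassium phosphate (pH 7.4) or 100 mM Tris-HCl (pH 7.5) with an NADPH-generating system (2 mM NADP+, 20 mM glucose 6-phosphate, 2 units/ml G6PDH, 10 mM MgCl2) for 2 h at 37°C. Insect-cell control supersomes served as the control. Reactions were stopped with acetonitrile, and the concentrated supernatants were analysed by radio-HPLC, LC-MS and LC-MS/MS.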

Cytochrome P450 1A2 = biological target: T1, Cytochrome P450 1A2 (Homo sapiens, UniProt P05177); test: (§3) Activity of human CYP1A2 expressed in microsomes isolated from baculovirus infected insect cell assessed as enzyme-mediated (2S,3S,4S,5R,6R)-6-((1-carboxy-2-(4-((6-methoxy-1-methyl-1H-benzo[d]imidazol-2-yl)methoxy)phenyl)ethylthio)carbonylamino)-3,4,5-trihydroxytetrahydro-2H-pyran-2-carboxylic acid formation at 20 uM after 2 hrs by radio-HPLC/LC-MS/MS analysis in presence of NADPH-generating system/SAM; assay type: ADME
T1 sequence (P05177 whole entry): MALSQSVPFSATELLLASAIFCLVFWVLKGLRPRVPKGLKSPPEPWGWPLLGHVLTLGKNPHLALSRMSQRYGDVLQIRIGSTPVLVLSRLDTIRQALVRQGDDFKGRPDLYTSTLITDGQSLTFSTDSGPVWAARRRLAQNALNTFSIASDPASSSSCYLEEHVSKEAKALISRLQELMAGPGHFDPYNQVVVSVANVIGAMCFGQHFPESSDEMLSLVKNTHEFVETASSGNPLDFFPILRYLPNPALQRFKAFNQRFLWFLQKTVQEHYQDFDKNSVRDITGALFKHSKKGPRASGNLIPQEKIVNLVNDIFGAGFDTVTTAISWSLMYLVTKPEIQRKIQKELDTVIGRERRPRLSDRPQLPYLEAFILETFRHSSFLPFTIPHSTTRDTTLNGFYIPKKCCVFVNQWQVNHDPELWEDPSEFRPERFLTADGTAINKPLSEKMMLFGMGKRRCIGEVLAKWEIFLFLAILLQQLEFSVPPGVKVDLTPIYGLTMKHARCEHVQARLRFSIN

[2] = Drug metabolism in rat hepatocytes assessed as formation of 3-(4-((6-methoxy-1-methyl-1H-benzo[d]imidazol-2-yl)methoxy)phenyl)-2-(methylsulfinyl)propanamide at 30 uM after 3 hrs by radio-HPLC/LC-MS/MS analysis in presence of NADPH-generating system/SAM; assay type: ADME, cell-based, Hepatocyte
Cytochrome P450 2C9 = Cytochrome P450 2C9 (Homo sapiens, UniProt P11712); test: as §1, with “CYP2C9” for “CYP2D6”; assay type: ADME
Chain of Cytochrome P450 2C9 (P11712 whole entry): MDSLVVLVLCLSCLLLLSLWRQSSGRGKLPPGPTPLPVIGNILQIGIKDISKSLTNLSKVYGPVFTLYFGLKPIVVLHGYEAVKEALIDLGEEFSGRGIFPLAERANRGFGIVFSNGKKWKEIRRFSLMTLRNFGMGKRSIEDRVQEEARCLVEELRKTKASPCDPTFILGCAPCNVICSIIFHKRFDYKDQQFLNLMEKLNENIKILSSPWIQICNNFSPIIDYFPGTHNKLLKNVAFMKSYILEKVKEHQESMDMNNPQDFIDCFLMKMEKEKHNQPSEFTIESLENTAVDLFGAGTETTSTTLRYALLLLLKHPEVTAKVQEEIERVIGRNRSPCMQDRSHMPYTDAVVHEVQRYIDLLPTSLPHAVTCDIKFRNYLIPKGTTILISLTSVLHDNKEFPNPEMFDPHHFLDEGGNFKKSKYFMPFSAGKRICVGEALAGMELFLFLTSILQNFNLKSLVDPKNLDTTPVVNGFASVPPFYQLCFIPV
Method in brief: as §2

[3] = Drug metabolism in human hepatocytes assessed as formation of 2-hydroxy-3-(4-((6-methoxy-1-methyl-1H-benzo[d]imidazol-2-yl)methoxy)phenyl)propanamide at 30 uM after 3 hrs by radio-HPLC/LC-MS/MS analysis in presence of NADPH-generating system and NADPH-generating system/SAM; assay type: ADME, cell-based, Hepatocyte
[4] = Drug metabolism in human hepatocytes assessed as formation of 2-mercapto-3-(4-((6-methoxy-1-methyl-1H-benzo[d]imidazol-2-yl)methoxy)phenyl)propanamide at 30 uM after 3 hrs by radio-HPLC/LC-MS/MS analysis in presence of NADPH-generating system and NADPH-generating system/SAM; assay type: ADME, cell-based, Hepatocyte
[5] = biological target: T2, UDP-glucuronosyltransferase 1A8 (Homo sapiens, UniProt Q9HAW9); test: as §3, with “human UGT1A8” for “human CYP1A2”, “after 4” for “after 2”, “of UDPGA” for “of NADPH-generating system/SAM”; assay type: ADME
T2 sequence (Q9HAW9 whole entry): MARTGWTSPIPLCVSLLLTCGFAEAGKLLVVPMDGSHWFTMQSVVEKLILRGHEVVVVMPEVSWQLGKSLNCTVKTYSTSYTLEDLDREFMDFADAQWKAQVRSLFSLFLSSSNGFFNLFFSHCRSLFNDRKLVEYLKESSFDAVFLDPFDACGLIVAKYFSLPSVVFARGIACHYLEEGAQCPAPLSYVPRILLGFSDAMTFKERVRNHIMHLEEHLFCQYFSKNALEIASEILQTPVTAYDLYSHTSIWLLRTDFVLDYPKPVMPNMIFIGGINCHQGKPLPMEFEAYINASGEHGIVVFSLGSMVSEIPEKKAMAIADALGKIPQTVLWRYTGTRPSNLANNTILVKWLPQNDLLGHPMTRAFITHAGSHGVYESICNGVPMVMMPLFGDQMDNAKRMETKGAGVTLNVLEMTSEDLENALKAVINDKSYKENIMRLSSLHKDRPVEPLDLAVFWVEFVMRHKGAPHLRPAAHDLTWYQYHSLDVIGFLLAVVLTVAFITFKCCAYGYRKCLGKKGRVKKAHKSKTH

[6] = Drug metabolism in monkey hepatocytes assessed as formation of 3-(4-((6-methoxy-1-methyl-1H-benzo[d]imidazol-2-yl)methoxy)phenyl)-2-(methylsulfonyl)propanamide at 30 uM after 3 hrs by radio-HPLC/LC-MS/MS analysis in presence of NADPH-generating system/SAM; details: cynomolgus monkey

Row | SMILES | Drug metabolism [1] | Drug metabolism (Liver microsome) | Drug metabolism (Cytochrome P450 2D6) | Drug metabolism (Cytochrome P450 1A2) | Drug metabolism [2] | Drug metabolism (Cytochrome P450 2C9) | Drug metabolism [3] | Drug metabolism [4] | Drug metabolism [5] | Drug metabolism [6]
1 | COc1ccc2nc(COc3ccc(CC(S)C(=O)O)cc3)n(C)c2c1 (stereo not given) | metabolite_not_detected |  |  |  |  |  |  |  |  | 
2 | COc1ccc2nc(COc3ccc(C[14CH]4SC(=O)NC4=O)cc3)n(C)c2c1.Cl (racemic) |  | metabolite_detected | metabolite_detected | metabolite_not_detected | metabolite_detected | metabolite_detected | metabolite_not_detected | metabolite_not_detected | metabolite_not_detected | metabolite_not_detected

Reference: ChEMBL document CHEMBL3526048, “In vitro metabolism of rivoglitazone, a novel peroxisome proliferator-activated receptor γ agonist, in rat, monkey, and human liver microsomes and freshly isolated hepatocytes” (Drug Metab Dispos, 2011)
